{"data": "Assay results from different studies", "DRD5": "D(1B) dopamine receptor (DRD5, Homo sapiens, UniProt P21918)", "SLC10A2": "Ileal sodium/bile acid cotransporter (SLC10A2, Homo sapiens, UniProt Q12908)", "HSD11B1": "11-beta-hydroxysteroid dehydrogenase 1 (HSD11B1, Homo sapiens, UniProt P28845)", "SETD7": "Histone-lysine N-methyltransferase SETD7 (SETD7, Homo sapiens, UniProt Q8WTS6)", "CNR2": "Cannabinoid receptor 2 (CNR2, Homo sapiens, UniProt P34972)"}
{"SMILES": "N#Cc1cc(Cn2c(N3CCCC3)nc3ccccc32)ccc1F", "target": "DRD5", "test": "ligand displacement", "conditions": "10 µM", "inhibition": "48.7%"}
{"SMILES": "CC(CCc1ccccc1)NCC(O)c1ccc(O)c(C(N)=O)c1 (centres unmarked)", "target": "SLC10A2", "test": "transporter uptake, inhibitor, radiometric", "conditions": "1 mM", "inhibition": "38.6%"}
{"SMILES": "CCC(C)(C)C(=O)O[C@H]1C[C@@H](C)C=C2C=C[C@H](C)[C@H](CC[C@@H]3C[C@@H](O)CC(=O)O3)[C@H]21", "target": "HSD11B1", "test": "enzyme activity, inhibitor", "conditions": "20 µM, lysate", "inhibition": "< 40%"}
{"SMILES": "CC(C)(C#N)c1cc(Cn2cncn2)cc(C(C)(C)C#N)c1", "target": "SLC10A2", "test": "transporter uptake, inhibitor, radiometric", "conditions": "1 mM", "inhibition": "36.8%"}
{"SMILES": "CCCCc1oc2ccccc2c1C(=O)c1cc(I)c(OCCN(CC)CC)c(I)c1", "target": "HSD11B1", "test": "enzyme activity, inhibitor", "conditions": "20 µM, lysate", "inhibition": "< 40%"}
{"SMILES": "CC(C)c1ncccc2nc(N)nc1-2", "target": "72 kDa type IV collagenase (MMP2, Homo sapiens, UniProt P08253)", "test": "enzyme activity, inhibitor", "conditions": "50 µM", "inhibition": "52%"}
{"SMILES": "CCN(c1cc(C#CCN2CCOCC2)cc(C(=O)NCc2c(C)cc(C)[nH]c2=O)c1C)[C@H]1CC[C@H](N(C)CCOC)CC1", "target": "Histone-lysine N-methyltransferase SUV39H1 (SUV39H1, Homo sapiens, UniProt O43463)", "test": "enzyme activity, inhibitor", "conditions": "1 µM", "inhibition": "11%"}
{"SMILES": "O=C1C=CC(=O)c2c(O)cccc21", "target": "SETD7", "test": "cell-free assay", "conditions": "10 µM", "inhibition": "13%"}
{"SMILES": "NS(=O)(=O)c1cc2c(cc1C(F)(F)F)NC(Cc1ccccc1)NS2(=O)=O (centres unmarked)", "target": "SLC10A2", "test": "transporter uptake, inhibitor, radiometric", "conditions": "1 mM", "inhibition": "64.5%"}
{"SMILES": "COc1ccc(-n2nc(OCCCN3CCCCC3)ccc2=O)cc1", "target": "CNR2", "test": "ligand displacement", "conditions": "1 µM", "inhibition": "33.1%"}
{"SMILES": "Cc1ccc(Nc2nccc(N(C)c3ccc4c(C)n(C)nc4c3)n2)cc1S(N)(=O)=O", "target": "G protein-coupled receptor kinase 5 (GRK5, Homo sapiens, UniProt P34947)", "test": "enzyme activity, inhibitor", "conditions": "0.3 µM", "inhibition": "-6%"}
{"SMILES": "Ic1cccc2cnccc12", "target": "Protein mono-ADP-ribosyltransferase PARP6 (PARP6, Homo sapiens, UniProt Q2NL67)", "test": "enzyme activity, inhibitor", "conditions": "10 µM", "inhibition": "11%"}
{"SMILES": "C=C(C)C(=O)Nc1cc(C(=O)O)cc(C(=O)O)c1", "target": "Galanin receptor type 1 (GALR1, Homo sapiens, UniProt P47211)", "test": "cell-free assay, radioligand", "conditions": "10 µM", "inhibition": "22%"}
{"SMILES": "CN1CCC(=C2c3ccccc3Sc3ccccc32)CC1", "target": "SETD7", "test": "cell-free assay", "conditions": "10 µM", "inhibition": "41%"}
{"SMILES": "CCN(CC)c1ccc(C2Nc3ccc(C(=O)c4ccccc4)cc3NC3=C2C(=O)CC(C)(C)C3)cc1 (centres unmarked)", "target": "DRD5", "test": "ligand displacement, radioligand", "conditions": "10 µM", "inhibition": "37%"}
{"SMILES": "O=C1c2c(O)cccc2Cc2cccc(O)c21", "target": "SETD7", "test": "cell-free assay", "conditions": "10 µM", "inhibition": "8%"}
{"SMILES": "C[C@@H](O)[C@H]1C(=O)N2C(C(=O)O)=C(S[C@@H]3CN[C@H](C(=O)N(C)C)C3)[C@H](C)[C@H]12", "target": "SLC10A2", "test": "transporter uptake, inhibitor, radiometric", "conditions": "1 mM", "inhibition": "< 10%"}
{"SMILES": "COc1cc(NC(C)=O)c(Cl)cc1C(=O)Nc1nccs1", "target": "CNR2", "test": "cell-free assay", "conditions": "10 µM", "inhibition": "25%"}
{"SMILES": "COc1cc(NC(C)CCCN)c2ncccc2c1 (centres unmarked)", "target": "SETD7", "test": "cell-free assay", "conditions": "10 µM", "inhibition": "-19%"}
{"SMILES": "COc1ccc2c(c1)c(CC(=O)O)c(C)n2C(=O)c1ccc(Cl)cc1", "target": "SLC10A2", "test": "transporter uptake, inhibitor, radiometric", "conditions": "1 mM", "inhibition": "93.2%"}
{"SMILES": "O=C(NC[C@H]1CN(c2ccc(N3CCOCC3=O)cc2)C(=O)O1)c1ccc(Cl)s1", "target": "Coagulation factor X (F10, Homo sapiens, UniProt P00742)", "test": "enzyme activity, inhibitor, absorbance", "conditions": "0.1 µM", "inhibition": "88.6%"}
{"SMILES": "CN(C)c1ccc2nc3ccc(=[N+](C)C)cc-3sc2c1", "target": "SETD7", "test": "cell-free assay", "conditions": "10 µM", "inhibition": "35%"}
{"SMILES": "O=C(c1ccc(Cl)cc1)N(Cc1ccccc1)C1CCCCC1", "target": "CNR2", "test": "cell-free assay", "conditions": "10 µM", "inhibition": "41.6%"}
{"SMILES": "C[C@H]1C[C@@H]2[C@H]([C@@H](O)C[C@@]3(C)[C@H]2CC[C@]3(O)C(=O)CO)[C@@]2(C)C=CC(=O)C=C12", "target": "SLC10A2", "test": "transporter uptake, inhibitor, radiometric", "conditions": "1 mM", "inhibition": "< 10%"}
{"SMILES": "CN1CC(Oc2cnc(C#N)cc2-c2ccn3nc(NC(=O)C4CC4)cc3c2)C1", "target": "Phosphatidylinositol 5-phosphate 4-kinase type-2 alpha (PIP4K2A, Homo sapiens, UniProt P48426)", "test": "enzyme activity, inhibitor", "conditions": "1 µM", "inhibition": "3%"}
{"SMILES": "CN(C)CCCN1c2ccccc2Sc2ccc(Cl)cc21", "target": "HSD11B1", "test": "enzyme activity, inhibitor", "conditions": "20 µM, lysate", "inhibition": "< 40%"}
{"SMILES": "O=C(O[C@@H]1Cc2c(O)cc(O)cc2O[C@@H]1c1cc(O)c(O)c(O)c1-c1c([C@H]2Oc3cc(O)cc(O)c3C[C@H]2O)cc(O)c(O)c1O)c1cc(O)c(O)c(O)c1", "target": "SETD7", "test": "cell-free assay", "conditions": "10 µM", "inhibition": "53%"}
{"SMILES": "CCCCNc1cc(C(=O)O)cc(S(N)(=O)=O)c1Oc1ccccc1", "target": "SLC10A2", "test": "transporter uptake, inhibitor, radiometric", "conditions": "1 mM", "inhibition": "78.1%"}
{"SMILES": "O=C(O[C@@H]1Cc2c(O)cc(O)cc2O[C@@H]1c1cc(O)c(=O)c2c(O)c(O)cc([C@H]3Oc4cc(O)cc(O)c4C[C@H]3OC(=O)c3cc(O)c(O)c(O)c3)c2c1)c1cc(O)c(O)c(O)c1", "target": "SETD7", "test": "cell-free assay", "conditions": "10 µM", "inhibition": "38%"}
{"SMILES": "CC(=O)N[C@H]1CSSC[C@@H](C(=O)N[C@H](Cc2c[nH]c3ccccc23)C(N)=O)NC(=O)[C@H](Cc2ccccc2)NC(=O)[C@H](CCCNC(=N)N)NC1=O", "target": "Melanocortin receptor 5 (MC5R, Homo sapiens, UniProt P33032)", "test": "ligand displacement, radioligand", "conditions": "10 µM, 40 min", "inhibition": "0%"}
{"SMILES": "O=C(c1ccccc1)c1ccc2n1CCC2C(=O)O (centres unmarked)", "target": "SLC10A2", "test": "transporter uptake, inhibitor, radiometric", "conditions": "1 mM", "inhibition": "< 10%"}
{"SMILES": "O=C(O)c1cc(O)c2c(c1)[C@H]([C@H]1c3cc(C(=O)O)cc(O)c3C(=O)c3c(O[C@@H]4O[C@H](CO)[C@@H](O)[C@H](O)[C@H]4O)cccc31)c1cccc(O[C@@H]3O[C@H](CO)[C@@H](O)[C@H](O)[C@H]3O)c1C2=O", "target": "SETD7", "test": "cell-free assay", "conditions": "10 µM", "inhibition": "36%"}
